Assay outcomes: PubChem BioAssay, Johns Hopkins Ion Channel Center
Hits are enriched below; roughly 3.5% of the tested compounds scored in any of these assays.
MrgX1 agonist: agonists of human MrgX1 receptor; 310,000 tested, 0.44% active; MrgX1-HEK293 cells, Fluo-4 calcium fluorescence, agonist mode; stronger effect = higher value; B-score at 10 µM; Q96LB2;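 active = calcium response B-score plate-corrected fluorescence ratio at least 3 library SD, with starting fluorescence B-score inside 5 SD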
Target sequence (Q96LB2 whole entry, looked up): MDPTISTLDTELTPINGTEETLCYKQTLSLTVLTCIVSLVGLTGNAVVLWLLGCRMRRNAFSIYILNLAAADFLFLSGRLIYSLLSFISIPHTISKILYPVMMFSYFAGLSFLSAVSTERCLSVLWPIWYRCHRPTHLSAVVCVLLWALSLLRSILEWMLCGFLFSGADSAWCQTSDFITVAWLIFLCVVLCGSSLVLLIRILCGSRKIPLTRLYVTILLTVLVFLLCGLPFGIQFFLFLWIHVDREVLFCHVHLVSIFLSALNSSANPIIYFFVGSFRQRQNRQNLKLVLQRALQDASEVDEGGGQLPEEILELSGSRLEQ
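times = overnight plating, then 30 min 37 °C plus 30 min room-temperature dye loading | assay system = stable human MrgX1 HEK293 cell line | input = fifteen thousand cells per well | signal = kinetic calcium dye fluorescence, Fluo-4 NW | dosing = compound delivered in addition one of three | read-out = B-scored fluorescence response ratio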
MrgX1 PAM: allosterically activates human MrgX1 receptor signaling | 310,000 tested, 0.63% active | B-score at 10 µM | MrgX1-HEK293, Fluo-4 calcium flux, FDSS; stronger effect = higher value | AID 588675 | Q96LB2;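 active = plate-corrected calcium response at least 3 library SD above typical, normal starting fluorescence, not activating the receptor alone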;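 also: compound read alongside a low EC10 to EC30 dose of BAM8-22 agonist; peak minus trough fluorescence over baseline measured at the second addition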
MrgX1 antag: antagonists of human MrgX1 receptor. Q96LB2. MRGX1-HEK293 calcium flux, Fluo-4, BAM8-22 antagonism; stronger effect = lower value. B-score at 10 µM. 310,000 tested, 1.3% active. AID 588676;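 active = calcium-response B-score plate-corrected more than 3 library SD below zero, starting fluorescence within 5 deviations, no agonist response on first addition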;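 also: peak minus trough fluorescence over baseline after final BAM8-22 challenge near maximal dose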
RGS4 inh: human RGS4 inhibition; AID 463165; 310,000 tested, 0.45% active; HEK293 M3R/RGS4 inducible, Fluo-4 calcium flux; stronger effect = higher value; triggered by carbachol at its EC20; B-score at 10 µM;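 active = B-score, a plate-corrected calcium signal, over three deviations above library mean, with baseline fluorescence within five deviations of library mean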;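 also: RGS4 expression induced by doxycycline in cells with stable M3 receptor; B-score is computed from the integrated fluorescence ratio over baseline after carbachol; higher B-score means a larger calcium signal and so more RGS4 inhibition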
Target sequence (P49798 whole entry, looked up): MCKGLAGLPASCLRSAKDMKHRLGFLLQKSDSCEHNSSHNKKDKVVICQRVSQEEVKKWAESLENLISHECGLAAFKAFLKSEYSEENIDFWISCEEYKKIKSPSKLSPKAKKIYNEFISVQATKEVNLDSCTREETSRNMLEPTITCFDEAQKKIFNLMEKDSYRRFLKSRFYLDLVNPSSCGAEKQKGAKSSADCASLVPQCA
RGS4 pot: potentiators or activators of RGS4. HEK293 M3R/inducible RGS4, carbachol calcium flux Fluo4; stronger effect = lower value. B-score at 10 µM. 310,000 tested, 0.92% active. AID 463111;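 active = B-score of the integrated calcium signal more than 4 SD below the library mean, with starting fluorescence not abnormally high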;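 also: negative B-score means reduced calcium response which marks RGS4 activation or potentiation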
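Assay system: HEK293 FlpIn-TREx cells, stable M3R, doxycycline-inducible RGS4 / Probe or stimulus: carbachol, ECmax concentration / Times: overnight RGS4 induction, 30 min dye load 37 °C, 20 min compound RT / Signal: kinetic calcium fluorescence imaging with Fluo4-AM dye, 2 µM / Measure: Agonist-evoked peak-minus-minimum fluorescence over baseline, integrated ratio, B score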
Numbers without * were called inactive; i = inactive; / = not tested or not shown.

SMILES	MrgX1 agonist	MrgX1 PAM	MrgX1 antag	RGS4 inh	RGS4 pot
Cc1cc2n(n1)C(c1ccccc1)CC(c1ccc(Br)cc1)=N2 (stereo not drawn)	i	15*	i	/	/
Cc1ccc(-c2cc(-c3ccccc3)nc(N/N=C/c3cccnc3)n2)cc1	i	i	i	i	i
N#C/C(=C/c1ccc(-c2cc(C(=O)O)cc(C(=O)O)c2)o1)c1nc2ccccc2s1	27*	i	i	i	i
COc1ccc(/C=N/N2CCN(c3ccccc3)CC2)cc1Br	i	i	i	i	i
COc1ccccc1/C=C(\C#N)C(=O)c1cccn1C	32*	i	i	i	i
Cc1ccc(C#CC[N+]2(CC#Cc3ccc(C)cc3)CCCCC2)cc1	i	i	i	i	-7.1*
CCOC1=C/C(=C/c2c(N)n3oc(C)cc3nc2=O)C=CC1=O	i	8.6*	i	i	i
O=C(Cc1c(F)cccc1Cl)NNC(=S)Nc1ccc(S(=O)(=O)Nc2ncccn2)cc1	i	i	i	i	i
CCC1=NN2C(=N)/C(=C\c3cccn3-c3cccc(Cl)c3)C(=O)N=C2S1	i	11*	i	i	i
Cc1ccc2nc(N(CCCN(C)C)C(=O)c3cc(-c4cccs4)nc4ccccc34)sc2c1	i	i	i	i	-7.8*
Cc1ccccc1N/N=C/c1sc(=O)n(Cc2cccc(C(=O)O)c2)c1Cl	i	i	i	i	i
O=C(Nc1ccccc1)c1ccc[nH]1	i	i	i	i	i
CCOC(=O)N1CCN(S(=O)(=O)c2ccc(C(=O)N(CCCN(C)C)c3nc4c(F)cc(F)cc4s3)cc2)CC1	i	i	-7.9*	i	i
Cc1ccc(C(=O)NC(=S)NNC(=O)COc2ccc([N+](=O)[O-])cc2)cc1	i	6.9*	i	i	i
O=C(Nc1ccc(Cl)cc1C(=O)N1CCCC1)c1cccc([N+](=O)[O-])c1	i	i	i	i	i
O=C(/C=C/c1ccccc1)CC(O)(c1ccccc1)C(F)(F)F (stereo not drawn)	i	i	i	i	-10*
CC1=[N+](C)N(c2ccccc2)C(=O)C1N=Cc1c(Cl)cccc1Cl (stereo not drawn)	31*	i	i	i	i
CCC(C(=O)OCCOCCN(CC)CC)c1ccccc1 (stereo not drawn)	i	i	i	i	i
O=S(=O)(Nc1nc2ccccc2[nH]1)c1ccc2ccccc2c1	i	i	i	i	-9.6*
COc1ccc(OC)c(CCNC(=O)c2cccc(NC(=O)C3=C(C)OCCS3)c2)c1	i	i	i	i	i
COc1ccc(-c2c(-c3ccc(O)cc3O)n[nH]c2C)cc1OC	i	i	i	i	i
O=C(OC1CCCCC1)c1ccc(NC(=O)C2CCCCC2)cc1	i	i	i	i	-7*
COC1=C/C(=C/c2c(N)n3c(nc2=O)sc2cc(S(C)(=O)=O)ccc23)C=CC1=O	i	10*	i	i	i
COc1ccc(OC)c(/C=C2\SC(=S)N(C(C(=O)O)c3ccccc3)C2=O)c1 (stereo not drawn)	53*	i	i	i	i
CCN1/C(=C\c2ccc3cc(C)ccc3[n+]2CC)Sc2cc(C)c(C)cc21	/	/	/	i	i
SMILES	MrgX1 agonist	MrgX1 PAM	MrgX1 antag	RGS4 inh	RGS4 pot
COc1cc(/C=C2/C(=N)N3N=C(CC(=O)N4CCOCC4)SC3=NC2=O)ccc1OCc1ccccc1F	i	17*	i	i	i
CC(=O)OCCCN(C)CC/C=C1/c2ccccc2CSc2ccccc21	i	i	i	i	-7.9*
COc1cc(CNn2cn[nH]c2=S)cc(Cl)c1OCc1ccccc1	i	i	i	i	i
Cc1nnc(SCCn2c(Br)nc3c2c(=O)n(C)c(=O)n3C)s1	i	i	i	i	i
Cc1cc(C)cc(N2CC34C=CC(O3)C(C(=O)OCC(=O)NCc3ccco3)C4C2=O)c1 (stereo not drawn)	i	i	i	i	i
CCCOC(=O)C1=C(C)NC2=C(C(=O)CCC2)C1c1ccc(N(C)C)cc1 (stereo not drawn)	i	i	i	i	-7.2*
CCOc1ccc(-n2nc3c(=O)n(CCN4CCCCC4)nc(C)c3c2C)cc1	i	i	i	i	-8.5*
O=C(NC1CC2CCCC(C1)N2C(=S)Nc1ccc(Cl)cc1)C1CC1 (stereo not drawn)	i	i	i	i	-7*
CCOc1ccc(S(=O)(=O)N(CC)CC(=O)NC2CC2)cc1	i	i	i	i	i
N#C/C(=C\c1cccc(O)c1)C(=O)Nc1ccc2c(c1)OCCO2	i	17*	i	i	i
COCCn1c(SCC(=O)N(C(C)C)C(C)C)nnc1-c1cc2ccccc2cc1O	i	6.6*	i	i	i
COc1ccccc1NC(=O)CSc1nc2ccccc2nc1N1CC(C)OC(C)C1 (stereo not drawn)	i	i	i	i	i
O=C1CC(c2ccc(Cl)cc2)CC(=O)C1CS(=O)(=O)c1ccccc1 (stereo not drawn)	i	i	i	i	-7.2*
COc1cccc(C(=O)N2C(C(=O)O)CSC2c2ccccc2Cl)c1 (stereo not drawn)	i	i	i	i	i
CCCCn1c(=O)[nH]c(=O)c2c1nc(CN1C(=O)c3ccccc3S1(=O)=O)n2CCC	i	i	i	i	i
COc1ccccc1NS(=O)(=O)c1cc(C(=O)NCC(c2ccco2)N(C)C)ccc1C (stereo not drawn)	i	i	i	i	i
CCCCCCCC(=O)NNC(=O)c1ccc([N+](=O)[O-])cc1	i	7*	i	i	i
CN1CCN(CC#CCC(O)(c2ccccc2)C2CCCC2)CC1 (stereo not drawn)	i	i	i	i	-7.5*
O=C(O)c1ccc(S(=O)(=O)N(CCc2ccccc2)Cc2ccc(Cl)cc2)cc1	i	i	i	i	i
CC(/C=N/n1c(-c2cccnc2)n[nH]c1=S)=C\c1ccco1	i	i	i	i	i
C=CCOc1cccc(C2/C(=C(/O)c3ccc(Cl)cc3)C(=O)C(=O)N2CCN2CCOCC2)c1 (stereo not drawn)	i	i	-5*	i	i
O=C(COC(=O)CCCN1C(=O)c2ccccc2C1=O)Nc1cc(Cl)cc(Cl)c1	i	i	i	i	i
CC(=O)c1c(C)cc(C)c(CSc2nc(C)cc(=O)[nH]2)c1C	i	i	i	i	i
CC(=O)c1ccc(N=C2C(=O)Nc3ccccc32)cc1	29*	i	i	i	i
Cc1cc(C)c2nc(N3CCC(C(=O)NCCCN4CCCC4=O)CC3)sc2c1	i	i	i	i	i
